Results: ChEMBL document CHEMBL2346664, “Synthesis, characterization and in vitro anticancer evaluation of novel 1,2,4-triazolin-3-one derivatives” (2013)

Tests used:
Format in all cases: functional
MDA-MB-468 = experiment: Growth inhibition of human MDA-MB-468 cells after 48 hrs by sulforhodamine B assay; settings: MDA-MB-468, 48 h
Outline: (§1)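 NCI 60-cell-line five-dose screen. Cells were plated at 5,000–40,000/well by doubling time and grown 24 h at 37 °C, 5% CO2. Time-zero plates were TCA-fixed. Drug from DMSO stock was tested at 0.01, 0.1, 1, 10 and 100 µM final for 48 h continuous exposure. Read-out was SRB at 515 nm. GI50 is the concentration giving 50% reduction in net protein increase versus untreated control.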

SW-620 = experiment: Growth inhibition of human SW620 cells assessed as cell growth at 10 '-4 M after 48 hrs by sulforhodamine B assay; settings: SW-620, 48 h, read-out: Activity
MCF7 [1] = experiment: Growth inhibition of human MCF7 cells assessed as cell growth at 10 '-5 M after 48 hrs by sulforhodamine B assay; settings: MCF7, 48 h, read-out: Activity
SF-295 [2] = experiment: Growth inhibition of human SF295 cells assessed as cell growth at 10 '-7 M after 48 hrs by sulforhodamine B assay; settings: SF-295, 48 h, read-out: Activity
SF-268 [3] = experiment: Growth inhibition of human SF268 cells assessed as growth inhibition at 10 uM after 48 hrs by sulforhodamine B assay; settings: SF-268, 48 h, read-out: GI
SK-MEL-2 [4] = experiment: Growth inhibition of human SK-MEL-2 cells assessed as growth inhibition at 10 uM after 48 hrs by sulforhodamine B assay; settings: SK-MEL-2, 48 h, read-out: GI
RXF 393 [5] = experiment: Growth inhibition of human RXF393 cells assessed as cell growth at 10 '-8 M after 48 hrs by sulforhodamine B assay; settings: RXF 393, 48 h, read-out: Activity
SF-268 [6] = experiment: Growth inhibition of human SF268 cells assessed as cell growth at 10 '-4 M after 48 hrs by sulforhodamine B assay; settings: SF-268, 48 h, read-out: Activity
SF-268 [7] = experiment: Growth inhibition of human SF268 cells assessed as cell growth at 10 '-7 M after 48 hrs by sulforhodamine B assay; settings: SF-268, 48 h, read-out: Activity
[8] = Growth inhibition of human Hs 578T cells assessed as cell growth at 10 '-6 M after 48 hrs by sulforhodamine B assay; settings: read-out: Activity
OVCAR-5 = experiment: Growth inhibition of human OVCAR5 cells assessed as cell growth at 10 '-5 M after 48 hrs by sulforhodamine B assay; settings: OVCAR-5, 48 h, read-out: Activity
SF-295 [9] = experiment: Growth inhibition of human SF295 cells assessed as growth inhibition at 10 uM after 48 hrs by sulforhodamine B assay; settings: SF-295, 48 h, read-out: GI
BT-549 = experiment: Growth inhibition of human BT549 cells assessed as growth inhibition at 10 uM after 48 hrs by sulforhodamine B assay; settings: BT-549, 48 h, read-out: GI
Outline: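 Percent growth inhibition from the single 10^-5 M NCI-60 screen, reported as 100 minus growth percent. Growth percent was measured after 48 h drug exposure at 37 °C, 5% CO2, using TCA fixation, SRB staining and absorbance at 515 nm, against untreated controls and time-zero plates.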

UO-31 = experiment: Growth inhibition of human UO31 cells assessed as growth inhibition at 10 uM after 48 hrs by sulforhodamine B assay; settings: UO-31, 48 h, read-out: GI
[10] = Growth inhibition of human […] cells after 48 hrs by sulforhodamine B assay
Outline: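 NCI 60-cell-line five-dose screen at 0.01, 0.1, 1, 10 and 100 µM final. Cells were plated at 5,000–40,000/well and grown 24 h at 37 °C, 5% CO2, then exposed to drug continuously for 48 h. Adherent cells were fixed with cold TCA (10% final) and stained with SRB; absorbance read at 515 nm. GI50 is the concentration where [(Ti-Tz)/(C-Tz)]×100 = 50, with Tz plates fixed at drug addition.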

RXF 393 [11] = experiment: Growth inhibition of human RXF393 cells after 48 hrs by sulforhodamine B assay; settings: RXF 393, 48 h
DU-145 = experiment: Growth inhibition of human DU145 cells assessed as cell growth at 10 '-5 M after 48 hrs by sulforhodamine B assay; settings: DU-145, 48 h, read-out: Activity
NCI-H460 = experiment: Growth inhibition of human NCI-H460 cells after 48 hrs by sulforhodamine B assay; settings: NCI-H460, 48 h
MCF7 [12] = experiment: Growth inhibition of human MCF7 cells assessed as cell growth at 10 '-6 M after 48 hrs by sulforhodamine B assay; settings: MCF7, 48 h, read-out: Activity
SK-MEL-2 [13] = experiment: Growth inhibition of human SK-MEL-2 cells assessed as cell growth at 10 '-7 M after 48 hrs by sulforhodamine B assay; settings: SK-MEL-2, 48 h, read-out: Activity
IGROV-1 [14] = experiment: Growth inhibition of human IGROV1 cells assessed as cell growth at 10 '-6 M after 48 hrs by sulforhodamine B assay; settings: IGROV-1, 48 h, read-out: Activity
IGROV-1 [15] = experiment: Growth inhibition of human IGROV1 cells after 48 hrs by sulforhodamine B assay; settings: IGROV-1, 48 h; outline: as §1
ACHN = experiment: Growth inhibition of human ACHN cells assessed as cell growth at 10 '-6 M after 48 hrs by sulforhodamine B assay; settings: read-out: Activity
Outline: (§2)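 Percent growth at each of the five concentrations of the 48 h continuous-exposure NCI SRB screen. Drug stocks were in DMSO at 400× the top final concentration and diluted in medium with gentamicin. Growth was calculated as [(Ti-Tz)/(C-Tz)]×100 when Ti ≥ Tz, or [(Ti-Tz)/Tz]×100 when Ti < Tz. Tz plates were fixed at drug addition; untreated wells served as control. Absorbance was read at 515 nm.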

Malme-3M = experiment: Growth inhibition of human MALME-3M cells after 48 hrs by sulforhodamine B assay; outline: as §1
HT-29 = experiment: Growth inhibition of human HT-29 cells assessed as cell growth at 10 '-4 M after 48 hrs by sulforhodamine B assay; settings: HT-29, 48 h, read-out: Activity
IGROV-1 [16] = experiment: Growth inhibition of human IGROV1 cells assessed as cell growth at 10 '-5 M after 48 hrs by sulforhodamine B assay; settings: IGROV-1, 48 h, read-out: Activity
A549 = experiment: Growth inhibition of human A549 cells assessed as cell growth at 10 '-5 M after 48 hrs by sulforhodamine B assay; settings: A549, 48 h, read-out: Activity; outline: as §2
HCT-15 = experiment: Growth inhibition of human HCT15 cells assessed as growth inhibition at 10 uM after 48 hrs by sulforhodamine B assay; settings: HCT-15, 48 h, read-out: GI
T47D = experiment: Growth inhibition of human T47D cells assessed as cell growth at 10 '-5 M after 48 hrs by sulforhodamine B assay; settings: read-out: Activity
[17] = read-out: LD50 (the source's name)

## Cc1cc(=O)oc2cc(OCCn3c(C)nn(-c4ccc(Cl)cc4)c3=O)ccc12
MDA-MB-468
  GI50: 2.69 µM
  TGI: 5.76 µM
MDA-MB-468; [17]
  CC50: > 1 µM
SW-620
  growth at 100 µM: 25%
MCF7 [1]
  growth at 10 µM: 14%
SF-295 [2]
  growth at 0.1 µM: 85%
SF-268 [3]
  inhibition of growth at 10 µM: 49.7%
SK-MEL-2 [4]
  inhibition of growth at 10 µM: 96.5%
RXF 393 [5]
  growth at 0.01 µM: 95%
SF-268 [6]
  growth at 100 µM: 36%
SF-268 [7]
  growth at 0.1 µM: 99%
[8]
  growth at 1 µM: 68%
OVCAR-5
  growth at 10 µM: 53%
SF-295 [9]
  inhibition of growth at 10 µM: 86%
BT-549
  inhibition of growth at 10 µM: 43.3%
UO-31
  inhibition of growth at 10 µM: 57.2%
[10]
  GI50: 5.7 µM
  TGI: > 1 µM
[10]; [17]
  CC50: > 1 µM
RXF 393 [11]
  GI50: 2.76 µM
  TGI: 3 µM
RXF 393 [11]; [17]
  CC50: > 1 µM
DU-145
  growth at 10 µM: 18%
NCI-H460
  GI50: 2.8 µM
  TGI: > 1 µM
NCI-H460; [17]
  CC50: > 1 µM
MCF7 [12]
  growth at 1 µM: 77%
SK-MEL-2 [13]
  growth at 0.1 µM: 107%
IGROV-1 [14]
  growth at 1 µM: 93%
IGROV-1 [15]
  GI50: 3.5 µM
  TGI: > 1 µM
ACHN
  growth at 1 µM: 95%
Malme-3M
  GI50: 3.85 µM
  TGI: > 1 µM
Malme-3M; [17]
  CC50: > 1 µM
HT-29
  growth at 100 µM: 9%
IGROV-1 [16]
  growth at 10 µM: 61%
A549
  growth at 10 µM: 37%
HCT-15
  inhibition of growth at 10 µM: 82.3%
T47D
  growth at 10 µM: 45%
